Molecular target: T1, Neuropeptide Y receptor type 5 (Homo sapiens, UniProt Q15761)
T1 sequence (Q15761 whole entry): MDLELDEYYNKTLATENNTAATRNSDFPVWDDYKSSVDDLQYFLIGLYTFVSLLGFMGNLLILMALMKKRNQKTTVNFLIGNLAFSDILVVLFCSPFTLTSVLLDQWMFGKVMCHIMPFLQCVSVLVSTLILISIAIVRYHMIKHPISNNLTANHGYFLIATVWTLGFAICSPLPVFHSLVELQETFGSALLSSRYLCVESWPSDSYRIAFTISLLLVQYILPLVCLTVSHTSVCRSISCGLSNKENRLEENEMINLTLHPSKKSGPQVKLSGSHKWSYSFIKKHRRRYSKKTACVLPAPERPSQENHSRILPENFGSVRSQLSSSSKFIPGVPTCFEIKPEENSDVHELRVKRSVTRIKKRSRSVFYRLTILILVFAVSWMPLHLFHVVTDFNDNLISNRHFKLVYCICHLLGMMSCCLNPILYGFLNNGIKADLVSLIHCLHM
Assay: Affinity for human neuropeptide Y receptor Y5, binding was evaluated in an in vitro radioligand [125I]PYY binding assay
Outline: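 HEK 293 cells expressing human Y5 receptor, harvested in PBS and homogenized in sucrose buffer; membranes washed by repeated 48000g spins and resuspended in MEM/Earle's assay buffer (25 mM HEPES, 0.1% BSA, STI, Pefabloc, pH 7.4). Membranes (200 µg tissue) incubated with compounds and 0.15 nM [125I]PYY, 2 h at 30 °C. Nonspecific binding defined with 1 µM PYY. Filtration read-out; IC50 by nonlinear regression, averaging at least two 6-point curves.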

IC50 [nM]	Compound
0.5	Cc1ccc(-c2cc3nc(C)nc(N4CCCCC4)c3[nH]2)cc1 [2-Methyl-4-piperidin-1-yl-6-p-tolyl-5H-pyrrolo[3,2-d]pyrimidine]
0.5	Cc1nc(N2CCCCC2)c2[nH]c(-c3ccc(C)o3)cc2n1 [2-Methyl-6-(5-methyl-furan-2-yl)-4-piperidin-1-yl-5H-pyrrolo[3,2-d]pyrimidine]

— BindingDB's records for doi:10.1021/jm000269t (Amgen, 2000)
